This is a sample that favours compounds with a hit; in the whole collection about 9.8% have one here.
PMI activator = phosphomannose isomerase (human) activation; P34949; activation factor at 20 µM; purified human PMI, coupled resazurin fluorescence, 20 min; active compounds read high; 1 = vehicle control, 0 substrate-free wells; hit rate 0.005% among 190,000;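 active = activation factor of 2 or more at 20 µM, relative to plate controls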
Lmaj promast = inhibitors of Leishmania major promastigote growth; Leishmania major promastigotes, resazurin fluorescence viability; inhibition, % at 10 µM; hit rate 9% among 200,000; AID 1063; in the data active = inhibition above about 50%;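 also: promastigotes grown with compound for 44 hours at 28 °C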
WT yeast gro inh = growth inhibition of WT yeast, mitochondrial fusion screen; mitochondrial fusion phenotypic screen, WT strain; inhibition, % at 10 µM; hit rate 2.1% among 190,000; AID 1362; in the data active = inhibition above about 58%; tested in S. cerevisiae
PMI act hi M6P = PMI (human) activation, high substrate. P34949. coupled PMI enzyme assay, resazurin fluorescence, 20 min; active compounds read high; 1 = untreated enzyme, 0 = substrate-free blank. activation factor at 20 µM. hit rate 0.34% among 190,000;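 active = activation factor of 2 or more at 20 µM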
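Test system: human phosphomannose isomerase with PGI, G6PDH, diaphorase coupling enzymes / Doses: 20 µM compound, 1% DMSO / Times: enzyme reaction with compound 20 min at room temperature / Measured by: Diaphorase-driven resazurin-to-resorufin fluorescence, excitation 544, emission 590 nm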
Calpain2 inh = inhibitors of pig calpain II. purified calpain II, fluorogenic peptide substrate, 30 min. inhibition, % at 16 µM. hit rate 0.37% among 220,000. AID 1236;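 active = inhibition above about 50%, limit read from the data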
Rad51 HR inh = blocks human Rad51 in homologous recombination. inhibition, % at 10 µM. hit rate 0.085% among 200,000. hRad51 DNA strand exchange, fluorescence dequenching. Q06609;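 active = inhibition above 40% at the single screening dose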;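 also: 0% = DMSO control wells and 100% = blanks with heterologous ssDNA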
Target sequence (Q06609 whole entry, looked up): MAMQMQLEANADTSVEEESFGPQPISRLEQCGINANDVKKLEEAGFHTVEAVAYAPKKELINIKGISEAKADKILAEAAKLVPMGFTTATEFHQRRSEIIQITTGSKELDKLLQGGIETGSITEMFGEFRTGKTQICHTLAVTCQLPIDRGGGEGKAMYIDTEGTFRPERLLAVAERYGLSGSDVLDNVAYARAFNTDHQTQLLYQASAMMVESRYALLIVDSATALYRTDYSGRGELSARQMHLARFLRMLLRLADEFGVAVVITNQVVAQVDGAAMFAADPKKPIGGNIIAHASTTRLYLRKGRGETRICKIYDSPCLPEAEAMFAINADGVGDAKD
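Read-out basis: percent inhibition relative to plate controls and blanks / Assay system: human Rad51 nucleoprotein filaments preassembled on unlabelled ssDNA / Timing: filaments 15 min 37 °C, then compound 30 min / Control set: per-plate controls and blanks / Technique: fluorescence dequenching at 485/520 nm / Compound: 10 µM final, single point / Also added: Fluorescein- and BHQ1-tagged 47-mer duplex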
* = called active by the depositor; nt = no result given.

SMILES | PMI activator | Lmaj promast | WT yeast gro inh | PMI act hi M6P | Calpain2 inh | Rad51 HR inh
CC(=O)c1ccc(NS(=O)(=O)c2ccc(C)cc2)cc1 | 0.9 | -4.4 | 19.4 | 0.9 | 12.9 | 3.6
COc1ccc(NC(=O)c2ccccc2-c2ccc(C(F)(F)F)cc2)cc1S(=O)(=O)N1CCOCC1 | 1 | -0.6 | 0.6 | 1 | -16.9 | nt
CCC(=O)c1cc(F)c(N2CCN(S(=O)(=O)c3ccccc3)CC2)cc1C | 0.8 | 64.3* | 8.0 | 0.9 | 27.1 | -9.4
Cc1ccccc1S(=O)(=O)c1c(C)cc(C)n(CC(C)C)c1=O | 1 | 90.9* | 67.8* | 1 | 30.2 | -6.6
COC(=O)C1=C(C)N(c2ccccc2)/C(=C/c2cccs2)C1=O | 1 | 51.5* | 1.9 | 0.9 | -29.8 | 0.6
Cc1cc2nc3c(nc2cc1C)C(O)=C3O | nt | nt | nt | nt | -15.9 | -2.6
O=C(c1ccc(Br)cc1)N(Cc1nc2ccccc2c(=O)[nH]1)C1CCCC1 | 0.9 | 13.8 | 42.1 | 0.9 | 37.8 | 5.3
CN(C)c1ccc(-c2n(C)c3ccccc3[n+]2C)cc1 | 0.9 | 99.9* | -0.5 | 0.9 | 0.4 | -6.1
O=S(=O)(Nc1ccccn1)c1cccs1 | 1 | 3.5 | -5.0 | 1 | -43.5 | 7.2
Cc1ccc(N2C(=O)C3C4C=CC(CNC(=S)Nc5cccc(Cl)c5)(O4)C3C2=O)cc1 (stereo not drawn) | 1.1 | 79.1* | 6.4 | 1.3 | 12.8 | 7.9
Brc1ccc2ncnc(NCc3ccco3)c2c1 | 1 | 55.0* | -13.4 | 1 | -23.9 | -1.4
CC(C)c1ccc(OCc2nc(-c3ccccn3)no2)c(Br)c1 | 0.8 | 14.0 | 79.3* | 0.9 | 29.9 | 4.5
O=C1Nc2ccccc2N(O)N1c1ccc(S(=O)(=O)N2CCCCCC2)cc1 | 1 | -6.2 | 1.9 | 1 | 20.7 | 5.1
Cc1ccccc1C(=O)Nc1nnc(-c2cccnc2)o1 | 1.1 | -5.2 | -8.2 | 1.1 | 4.6 | 0.3
Cc1ccc(C(=O)NCCCNc2ccccc2[N+](=O)[O-])cc1 | 1 | -2.3 | 19.0 | 1 | 50.5* | -3.3
CCN(CC)S(=O)(=O)c1ccc(C)c(NC(=S)NC2CCCCC2)c1 | nt | nt | nt | nt | 16.0 | 16.0
CC1CCCC(N2CCN(C(=O)c3cccc(F)c3)CC2)C1 (stereo not drawn) | 1 | 80.9* | -4.9 | 1.1 | -32.0 | 2.9
c1ccc(-c2nc(NCc3ccco3)c3ccccc3n2)nc1 | 0.9 | 100.5* | 37.1 | 0.8 | 9.8 | -5.2
CC1CN(S(=O)(=O)c2cccc(C(=O)OCc3cc(=O)oc4cc(O)ccc34)c2)CC(C)O1 (stereo not drawn) | 0.8 | 95.9* | -1.5 | 0.8 | nt | -2.9
Cc1oc(-c2cccs2)nc1CN1CCC(c2ccccc2)CC1 | 0.9 | 26.6 | 16.4 | 0.9 | -10.7 | nt
C/C(=C\C(=O)c1ncc(C(F)(F)F)cc1Cl)N(C)C | 1 | -3.3 | 2.5 | 1 | 17.3 | nt
Cc1c(C(=O)NCCCN2CCOCC2)oc2c1C1(CCC2)SCCS1 | 0.9 | 87.8* | -17.4 | 0.8 | -4.5 | -1.0
COc1cc2cc(CN(Cc3cccs3)C(=S)Nc3cccc(C)c3)c(=O)[nH]c2cc1OC | 0.8 | 88.1* | -1.3 | 1 | -45.4 | nt
COc1cccc(NC(=S)N(Cc2ccc(Cl)cc2)Cc2ccc(C(=O)O)cc2)c1 | 1.4 | -0.4 | 3.4 | 1.3 | 17.9 | nt
COc1ccc(C(=O)c2c(C(F)(F)F)oc3c2C(=O)c2ccccc2C3=O)cc1OC | 1.3 | 100.3* | 90.4* | 1.6 | -143.7 | 7.3
SMILES | PMI activator | Lmaj promast | WT yeast gro inh | PMI act hi M6P | Calpain2 inh | Rad51 HR inh
O=C(NCC(=O)N1CCN(S(=O)(=O)/C=C/c2ccccc2)CC1)c1ccc(Cl)cc1 | nt | nt | nt | nt | 0.4 | nt
COc1ccccc1NC(=O)N(Cc1ccco1)Cc1cc2ccc(C)c(C)c2[nH]c1=O | 0.9 | 10.1 | 11.9 | 0.9 | -4.0 | 3.4
Cc1cccc(NC(=S)N(CCCN2CCCC2)Cc2cccn2Cc2ccc(Cl)cc2)c1 | 1 | 98.2* | 77.6* | 0.9 | 25.1 | nt
CCOc1ccc2nc(SCC(=O)Nc3ccc4c(c3)OCCO4)[nH]c2c1 | 1 | 96.8* | nt | 1 | -28.9 | 6.0
C=CCCCCCCCCc1nc(=S)[nH][nH]1 | 0.9 | 52.8* | 74.8* | 0.9 | -13.5 | 11.8
Cc1cccc(-n2c(-c3csc4ccccc34)n[nH]c2=S)c1 | 0.9 | -0.7 | 64.2* | 0.8 | 8.3 | 4.9
COC(=O)c1ccc(NC(=O)C(=O)N2CCN(C(=S)Nc3ccc(C)cc3)CC2)cc1 | 0.9 | 66.0* | 19.4 | 1 | 5.4 | -1.7
CCCCNCCCCOc1ccccc1 | 1 | 87.9* | 6.0 | 1 | -43.8 | 0.7
CN(c1ccccc1)S(=O)(=O)c1ccc(Cl)c(C(=O)NC2=NCCS2)c1 | 1.1 | 7.0 | -8.1 | 1.1 | -23.0 | -19.8
O=C(C[n+]1ccccc1)N/N=C/c1cccs1 | 1.1 | -1.5 | -7.8 | 1.1 | 25.5 | 14.7
COc1ccc(S(=O)(=O)N2CCCCCC2)cc1NC(=O)Cc1cc(OC)c(OC)c(OC)c1 | 0.9 | 99.8* | -12.5 | 0.9 | -1.3 | nt
O=C(CCN1CCCCC1)N/N=C/c1ccc(Br)cc1 | 1 | 82.8* | -2.0 | 1 | -13.8 | 0.1
COc1nc(-c2ccccc2)nc(C)c1CC(=O)O | 0.9 | -6.8 | -16.2 | 0.9 | -19.1 | -18.6
COC(=O)C1CCN(C2=C(NS(=O)(=O)c3ccc(Cl)cc3)C(=O)c3ccccc3C2=O)CC1 | nt | nt | nt | nt | -20.3 | nt
CCOc1ccccc1OC(=O)c1cc2ccccc2oc1=O | 1 | -1.3 | 11.8 | 1 | -7.2 | 8.1
O=P(Cc1cc(Br)cc(Br)c1OCCO)(c1ccccc1)c1ccccc1 | nt | nt | nt | nt | -0.6 | nt
CCCCOCCCNc1ncnc2c1[nH]c1ccccc12 | 1 | 79.8* | 17.2 | 1 | -3.7 | 3.8
FC(F)(F)c1cccc(N2CCN(C(=S)NC3CCCCC3)CC2)c1 | 0.8 | 97.1* | -5.3 | 0.9 | 34.1 | 3.8
CC1(C)CC2CC(C)(CN2S(=O)(=O)c2ccc(C(=O)Nc3cccc(S(=O)(=O)N4CCOCC4)c3)cc2)C1 (stereo not drawn) | 0.8 | 99.2* | 1.2 | 0.8 | -43.8 | 8.8
Cc1ccc(NC(=O)CCC(=O)NNC(=O)c2ccccc2)c(C)c1 | 0.9 | -1.8 | 0.8 | 1 | -28.3 | -13.6
COC(=O)C(=Cc1ccccc1[N+](=O)[O-])C(=O)OC | nt | nt | nt | nt | -30.8 | 11.6
CCc1ccc(NC(=S)NC2CC3CCCC(C2)N3Cc2ccccc2)cc1 (stereo not drawn) | 1 | 95.5* | 43.2 | 1 | 35.8 | -17.6
Cc1cc(C)c2c(n1)nn1c(NCCCN3CCOCC3)cc(C)nc21 | nt | 1.4 | nt | nt | nt | nt

From PubChem
